# Experimental data gathered from unrelated publications.
# Protocols differ between the studies behind these lines.
# Effect on: metabolic stability
Structure (SMILES),system,setting,endpoint,value
CC(C)N(c1ccc(C#N)cc1)c1ccc(NC(=O)CN(C)c2ccccc2N2CCCC2=O)cn1,"rat, hepatocytes",,hepatocyte CLint,92 µL/min/10⁶ cells
Cc1cc(S(=O)(=O)NC2CC(N3CCN(CC4CCN(c5cccc6c5n(C)c(=O)n6C5CCC(=O)NC5=O)CC4)C4(CC4)C3)C2)ccc1Nc1ncc(C(F)(F)F)c(N2CCC[C@](C)(O)C2)n1 (stereo partly shown),"rat, liver microsomes",1 µM,scaled CLint,< 21 mL/min/kg
Cc1ccc(N(C)c2ccc(NC(=O)CN(C)c3cccnc3N3CCCC3=O)cc2)cc1,"rat, hepatocytes",,hepatocyte CLint,> 92 µL/min/10⁶ cells
C[C@H]1CN(c2ccc(C3CCC(=O)NC3=O)cc2F)CCN1CC12CCC(NS(=O)(=O)c3ccc(Nc4ncc(C(F)(F)F)c(N5CCC[C@](C)(O)C5)n4)c(F)c3)(CC1)CO2 (stereo partly shown),"rat, liver microsomes",1 µM,scaled CLint,< 21 mL/min/kg
N#Cc1ccc(C[C@H](NC(=O)c2cc3cc(F)ccc3[nH]2)C(=O)N2CCc3ccccc32)cc1,"rat, liver microsomes","10 µM, pH 7.4",microsomal CLint,9.1 µL/min/mg
Cc1ccc(-c2csc(CNC(=O)[C@H]3CCCN(C(=O)COCCF)[C@H]3C)n2)cn1,"male Sprague-Dawley rat, liver microsomes",0.5 µM,microsomal CLint,31 µL/min/mg
C[C@]1(O)CCCN(c2nc(Nc3ccc(S(=O)(=O)N[C@H]4CC[C@H](CN5CCN(c6ccc(C7CCC(=O)NC7=O)cc6F)CC5)CC4)cc3F)ncc2C(F)(F)F)C1 (stereo partly shown),"rat, liver microsomes",1 µM,scaled CLint,< 21 mL/min/kg
Cc1ccc(Oc2ccc(NC(=O)CNc3ccccc3-n3cncn3)cc2)cc1,"rat, hepatocytes",,hepatocyte CLint,46 µL/min/10⁶ cells
CCOCC(=O)N1CCC[C@H](C(=O)NCc2nc(-c3ccc(C#N)nc3)cs2)C1,"male Sprague-Dawley rat, liver microsomes",0.5 µM,scaled CLint,19 mL/min/kg
CNc1ccc(C(N)=O)cn1,"male Wistar rat, hepatocytes","1 µM, pH 7.4",hepatocyte CLint,2.9 µL/min/10⁶ cells
N#Cc1ccc(C[C@H](Nc2ncc(-c3ccc(F)cc3)o2)C(=O)N2CCc3ccccc32)cc1,"rat, liver microsomes","10 µM, pH 7.4",microsomal CLint,16.1 µL/min/mg
Cc1ccc(Nc2cnnc3ccc(-c4ccc(N5CCN(C)CC5)cc4)cc23)cn1,"rat, hepatocytes",,hepatocyte CLint,15 µL/min/10⁶ cells
Cc1ccc(N(C)c2ccc(NC(=O)CN(C)c3ccccc3N3CCCC3=O)cc2)cc1,"rat, hepatocytes",,hepatocyte CLint,> 92 µL/min/10⁶ cells
CONC(=O)N1CCC[C@H](C(=O)NCc2nc(-c3ccccc3)cs2)C1,"male Sprague-Dawley rat, liver microsomes",0.5 µM,microsomal CLint,18 µL/min/mg
Cc1cc(S(=O)(=O)N[C@H]2C[C@H](CN3CCN(c4ccc(C5CCC(=O)NC5=O)c(Cl)c4)CC3)C2)ccc1Nc1ncc(C(F)(F)F)c(N2CCC[C@](C)(O)C2)n1 (stereo partly shown),"rat, liver microsomes",1 µM,scaled CLint,36 mL/min/kg
CCONC(=O)N1CCC[C@H](C(=O)NCc2nc(-c3ccccc3)cs2)C1,"male Sprague-Dawley rat, liver microsomes",0.5 µM,microsomal CLint,31 µL/min/mg
COc1cc(-c2cc(C(C)=O)n3ccccc23)c(OC)cc1Cn1ccnc1,"rat, liver microsomes","1 µM, pH 7.4",scaled CLint,145 mL/min/kg
COc1cc(NC(=O)Cn2cc(Cl)c3ccc(-c4cnn(C)c4)cc32)cc(OC)c1OC,"rat, hepatocytes",,hepatocyte CLint,< 1 µL/min/10⁶ cells
Cc1ccc(Oc2ccc(NC(=O)CNc3ccccc3N3CCCC3=O)cc2)cc1,"rat, hepatocytes",,hepatocyte CLint,58 µL/min/10⁶ cells
CNS(=O)(=O)c1ccc(Nc2ncc3cc(Cl)c(=O)n(C4CCCC4)c3n2)c(C)c1,"rat, liver microsomes",1 µM,scaled CLint,70 mL/min/kg
O=C(NCc1nc(-c2ccc(C(F)(F)F)cc2)cs1)[C@H]1CCCN(C(=O)COCCN2CCCC2)C1,"male Sprague-Dawley rat, liver microsomes",0.5 µM,microsomal CLint,34 µL/min/mg
Cc1ccc(Nc2cnnc3ccc(-c4ccc(N5CCCN(C)CC5)cc4)cc23)cn1,"rat, hepatocytes",,hepatocyte CLint,10 µL/min/10⁶ cells
CCONC(=O)N1CCC[C@H](C(=O)NCc2nc(-c3ccc(C#N)cc3)cs2)C1,"male Sprague-Dawley rat, hepatocytes",0.5 µM,scaled CLint,41 mL/min/kg
CC(C)N(c1ccc(Cl)c(F)c1)c1ccc(NC(=O)CN(C)c2ccccc2N2CCCC2=O)cn1,"rat, hepatocytes",,hepatocyte CLint,62 µL/min/10⁶ cells
N#Cc1ccc(C[C@@H](Nc2c(Nc3ccc(F)cc3)c(=O)c2=O)C(=O)N2CCc3ccccc32)cc1,"rat, liver microsomes","10 µM, pH 7.4",microsomal CLint,46.2 µL/min/mg
Cc1cc(S(=O)(=O)N[C@H]2CC[C@H](CN3CCN(c4ccc(C5CCC(=O)NC5=O)c(Cl)c4)CC3)CC2)ccc1Nc1ncc(C(F)(F)F)c(N2CCC[C@](C)(O)C2)n1 (stereo partly shown),"rat, liver microsomes",1 µM,scaled CLint,< 21 mL/min/kg
Cc1ccc(Oc2ccc(NC(=O)COc3ccccc3N3CCCC3=O)cc2)cc1,"rat, hepatocytes",,hepatocyte CLint,68 µL/min/10⁶ cells
CNS(=O)(=O)c1ccc(Nc2ncc(C(F)(F)F)c([C@H]3CC[C@](C)(O)CC3)n2)c(C)c1,"rat, liver microsomes",1 µM,scaled CLint,30 mL/min/kg
NCCOCC(=O)N1CCC[C@H](C(=O)NCc2nc(-c3ccc(C(F)(F)F)cc3)cs2)C1,"male Sprague-Dawley rat, liver microsomes",0.5 µM,scaled CLint,< 5.6 mL/min/kg
Cc1cc(S(=O)(=O)NC2CCC(CC3CCN(c4ccc(C5CCC(=O)NC5=O)cc4)CC3)CC2)ccc1Nc1ncc(C(F)(F)F)c(N2CCC[C@](C)(O)C2)n1 (stereo partly shown),"rat, liver microsomes",1 µM,scaled CLint,< 21 mL/min/kg
N#Cc1ccc(-c2csc(CNC(=O)[C@H]3CCCN(C(=O)N4CCCC4)C3)n2)cc1,"male Sprague-Dawley rat, liver microsomes",0.5 µM,microsomal CLint,223 µL/min/mg
